# According to ChEMBL document CHEMBL1287645, “Synthesis and anti-prion activity evaluation of aminoquinoline analogues” (Eur J Med Chem, 2010):
# Active and inactive are the calls of the source. No cut-off for these calls is given here.
# Experiments:
# [1] = molecular target: Major prion protein (Mesocricetus auratus) (UniProt P04273); test: Inhibition of Syrian hamster prion protein (109-149) aggregation assessed as compound concentration required to inhibit 50% aggregation by spectrofluorimetric analysis
# Method in brief: (§1)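 Synthetic hamster PrP 109–149 peptide was solubilized in 50 mM MES pH 5.0 with 6 M urea and 10 mM SDS, where it stays unfolded. It was diluted at least 100-fold to 0.5 µM in 50 mM MES pH 5.0 containing increasing compound concentrations. Light scattering (450 nm excitation/emission) was followed over time. Maximum scattering was normalized to the no-compound control (100% aggregation) and to the peptide in 6 M urea (0%). Values are means of three independent measurements.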
# [2] = molecular target: Major prion protein (Mesocricetus auratus) (UniProt P04273); test: Inhibition of Syrian hamster prion protein (109-149) aggregation assessed as changes in light scattering at 1 uM by spectrofluorimetric analysis relative to control; method in brief: as §1
# [3] = molecular target: Major prion protein (Mesocricetus auratus) (UniProt P04273); test: Reduction of thioflavin T binding to Syrian hamster prion protein (109-149) at 10 uM after 10 mins by fluorescence assay
# Method in brief: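 Peptide at 1.0 µM was incubated with compound at 10 µM in pH 5.0 buffer. After 10 min, thioflavin T was added to 20 µM final. Emission was recorded from 470–520 nm with excitation at 450 nm. The integrated spectral area was corrected for probe emission without peptide. Values are means of three experiments.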
# [4] = molecular target: Major prion protein (Mesocricetus auratus) (UniProt P04273); test: Inhibition of Syrian hamster prion protein (109-149) aggregation assessed as changes in light scattering at 0.2 uM by spectrofluorimetric analysis relative to control; method in brief: as §1
# [5] = molecular target: Major prion protein (Mesocricetus auratus) (UniProt P04273); test: Inhibition of Syrian hamster prion protein (109-149) aggregation assessed as changes in light scattering at 0.1 uM by spectrofluorimetric analysis relative to control; method in brief: as §1
# Major prion protein (Mesocricetus auratus), sequence (P04273 whole entry): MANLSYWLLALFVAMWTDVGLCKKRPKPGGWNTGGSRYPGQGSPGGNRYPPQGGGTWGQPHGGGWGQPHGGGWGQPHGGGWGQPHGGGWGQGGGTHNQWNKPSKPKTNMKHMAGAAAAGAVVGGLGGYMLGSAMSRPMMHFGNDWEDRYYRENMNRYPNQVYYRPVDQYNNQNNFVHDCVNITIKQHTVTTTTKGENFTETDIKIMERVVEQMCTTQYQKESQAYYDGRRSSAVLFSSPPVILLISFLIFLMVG
SMILES,C50 [1] [µM],inhibition [2] [%],Activity [3],inhibition [4] [%],inhibition [5] [%]
NCCNc1ccnc2cc(Cl)ccc12,0.1,7.9,Active,50,50
Clc1ccc2c(NC3CCCC3)ccnc2c1,> 1,,Active,,
OCCNc1ccnc2cc(Cl)ccc12,> 1,97,Active,,
CCN(CC)CCNc1ccnc2cc(SC(F)(F)F)ccc12,> 1,54,,,
CNc1ccnc2cc(Cl)ccc12,> 0.9,38.6,Active,,
CN(C)CCNc1ccnc2cc(Cl)ccc12,> 1,82,,,
Nc1ccnc2cc(Cl)ccc12,0.2,8.4,Active,50,50
